TAG inh: reduces triacylglycerol accumulation in H9c2 cells; Nile Red lipid (TAG) fluorescence; cells loaded with 200 µM oleic acid; 230,000 tested, 0.66% active; inhibition, % at 12.5 µM;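 active means pattern-corrected inhibition of lipid staining of at least 50% with the nuclear-stain viability signal not falling by more than 50%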;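 further: 0% = DMSO wells and 100% = triacsin C control wells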
Tn7 DDE FP: inhibitors of Tn7 peptide binding to human fibrin DD(E). P02675. FP displacement of FITC-Tn7 peptide from fibrin DD(E); 0% = median of compound wells per plate. inhibition, % at 8.3 µM. 370,000 tested, 0.13% active;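 active means inhibition above the mean of compounds falling within the control limits plus 3 SD of them, cut at about 14% in these data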;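 further: 0% = plate median of compound wells and 100% = 10 µM Aha-Tn7 peptide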
Target sequence (P02675 whole entry, looked up): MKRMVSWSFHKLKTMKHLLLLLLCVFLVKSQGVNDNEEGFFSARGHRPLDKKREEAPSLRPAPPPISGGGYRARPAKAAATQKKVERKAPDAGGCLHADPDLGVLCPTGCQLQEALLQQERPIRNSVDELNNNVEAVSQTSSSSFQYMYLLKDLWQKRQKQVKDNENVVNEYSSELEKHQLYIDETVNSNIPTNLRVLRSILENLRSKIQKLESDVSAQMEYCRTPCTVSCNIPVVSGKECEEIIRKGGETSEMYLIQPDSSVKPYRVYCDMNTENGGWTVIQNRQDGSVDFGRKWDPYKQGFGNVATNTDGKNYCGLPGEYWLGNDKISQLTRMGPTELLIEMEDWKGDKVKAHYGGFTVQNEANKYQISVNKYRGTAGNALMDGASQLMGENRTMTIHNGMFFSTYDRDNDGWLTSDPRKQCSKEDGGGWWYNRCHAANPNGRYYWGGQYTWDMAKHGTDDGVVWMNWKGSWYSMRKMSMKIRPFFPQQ
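system = human fibrin DD(E) protein | quantity = DD(E) 2 µM final | medium = Tris/NaCl/CaCl2 buffer, pH 7.8 | also added = labelled Tn7 tracer, 0.1 µM | compound dosing = single point at 8.3 µM | timing = compound with protein 10 min, then 3 h after probe, room temperature | signal = FP measurement | benchmarks = Aha-Tn7 high control | repeats = one replicate per compound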
MT1-MMP act inh: inhibitors of human MT1-MMP activation. P50281. HT1080 RFP-PRO-GFP cells, GFP/RFP ratio fluorescence, overnight; percent of plate control window, DMSO zero. GFP/RFP ratio change, % at 20 µM. 360,000 tested, 0.061% active;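 active means GFP/RFP ratio change of at least 30% with cell ATP level not reduced by more than half and red fluorescence within 50% of control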
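Assay system: HT1080 RFP-PRO-GFP cells | Dosing: 20 µM single dose, 1% DMSO | Incubation: Cells overnight before dosing, compound overnight, 37 °C, 5% CO2 | Evaluation: GFP/RFP fluorescence ratio | Control set: DMSO-only wells and HT1080 RFP-L50D-GFP cell wells as references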
DAGLB inhibitor: blocks human DAGLB lipase activity. 340,000 tested, 0.059% active. Q8NCG7. AID 504411. HEK293T DAGLB membrane lysate, EnzChek fluorogenic substrate. inhibition, % at 5.17 µM; in the data active means inhibition above about 34%;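 further: 0% = enzyme with vehicle and 100% = wells lacking enzyme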
DDE Tn6 FP inh: DD(E)-Tn6 binding inhibition, primary FP screen; Fibrin DD(E) TRITC-Tn6 fluorescence polarization displacement; inhibition, % at 8.3 µM; 370,000 tested, 0.21% active; P02675; AID 720509;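 active means inhibition above a per-campaign cutoff: mean of compounds within control limits plus 3 SD, cut at about 15% in these data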;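 further: 0% = median of all compound wells on the plate and 100% = blocking peptide control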
Cardio protect: protects H9c2 cardiomyocytes from peroxide injury | protection from H2O2 cell death, % at 20 µM | 360,000 tested, 0.63% active | H2O2 injury protection, ATPLite, 2 h;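 active means compounds giving at least 50% protection of heart cells from peroxide-induced death in the single-dose screen, raw or plate-pattern-corrected value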;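 further: 0% = DMSO wells with peroxide and 100% = DMSO wells without peroxide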
TAG conf: triacylglycerol accumulation inhibition, confirmation; H9c2 lipid accumulation, Nile Red fluorescence; cells loaded with 200 µM oleic acid; shares compounds with TAG inh; inhibition, % at 12.5 µM; 990 tested, 71% active;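 active means mean inhibition across replicates of 40% or more; inactive means mean inhibition below 40%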;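 further: plate controls were DMSO only wells for no effect and Triacsin C treated wells for full effect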
* = called active by the depositor; · = no result given. Hits are enriched below; roughly 1.4% of the tested compounds scored in any of these assays.

SMILES | TAG inh | Tn7 DDE FP | MT1-MMP act inh | DAGLB inhibitor | DDE Tn6 FP inh | Cardio protect | TAG conf
N/C(=N\C(=O)OCc1ccccc1)N(Cc1ccccc1)C(C#CC1=CCCCC1)Cc1ccccc1 (centres undefined) | · | -9 | · | · | 6 | · | ·
CCCOC(=O)c1ccc(NC(=O)CCOc2ccccc2)cc1 | 65* | 4 | -11 | -8 | -1 | -4 | 61*
Cc1ccc(-n2c(Cc3cccs3)nnc2SCC(=O)Nc2ccccc2-c2ccccc2)cc1 | · | -2 | · | · | -3 | · | ·
O=C1NC(=O)C2(N1)c1ccccc1-c1ccccc12 | -5 | 4 | 2 | -4 | 4 | 6 | ·
Nc1c(C(=O)NCc2ccccc2)sc2nc(N3CCOCC3)c3c(c12)CCCC3 | 55* | 3 | 1 | 1 | 5 | -4 | 42*
Cc1ccc(CN(C)C(=O)CN2C(=O)NC3(CCCc4ccccc43)C2=O)c(C)c1 (centres undefined) | 51* | -6 | 6 | -4 | 5 | -1 | 40*
Cc1oc2ccc(O)cc2c1C(=O)c1ccc([N+](=O)[O-])cc1 | · | -2 | -4 | -3 | -5 | -6 | ·
NS(=O)(=O)c1ccc(NC(=O)Cc2cccs2)cc1 | -15 | -8 | -1 | -3 | -1 | 6 | ·
CCCCNC(=O)C(=O)Nc1ccc2c(c1)N(S(=O)(=O)c1cccs1)CCC2 | 60* | -4 | 13 | -5 | -7 | -4 | 54*
CN(N=Nc1ccc([N+](=O)[O-])cc1)c1ccccc1 | 3 | 2 | 0 | -12 | 0 | -5 | ·
O=c1c2c3nc4ccccc4nc3n(/N=C/c3ccccn3)c2ncn1-c1ccccc1 | 72* | 6 | 0 | -2 | -2 | 35 | 71*
CC1CC(C)CN(CC(=O)c2cccs2)C1 (centres undefined) | 59* | 3 | 2 | 2 | 6 | 1 | 6
COC(=O)[C@H](C(C)C)N1Cc2nnn(CC3CCCCC3)c2-c2ccccc2S1(=O)=O | · | -6 | · | · | 9 | · | ·
CN1CCN(C(=O)c2ccc(Cc3cn(C)c4ccccc34)nc2)CC1 | 54* | 1 | 0 | · | -6 | 8 | 0
C=CC[C@@H](CC(=O)N(CCO)Cc1ccccc1)C(=O)N[C@H](COC(=O)[C@@H](CC=C)CC(=O)OC(C)(C)C)C(C)(C)C | 73* | -7 | -23 | -8 | 7 | 0 | 81*
CN1[C@H](Cc2ccccc2)COc2cc(N3CCCC3)ccc2S1(=O)=O | · | 1 | · | · | -6 | · | ·
COc1ccc(OC)c(N(CCN2C(=O)c3ccccc3C2=O)C(=O)CCl)c1 | 52* | 3 | -23 | -1 | 8 | 2 | 53*
CCOc1ccc(-n2c(SCC(=O)Nc3cccc4ccccc34)nnc2-c2ccco2)cc1 | · | 0 | · | · | -2 | · | ·
CCN1C(=O)[C@H]2[C@@H](c3ccc(-c4cccc(Cl)c4)cc3)N[C@@](Cc3ccccc3)(C(=O)OC)[C@H]2C1=O | 51* | -1 | -6 | -6 | 0 | 0 | 60*
CCOc1ccc(CC2c3cc(OCC)c(OCC)cc3CCN2C(=O)c2cc(OC)c(OC)c(OC)c2)cc1OCC (centres undefined) | 62* | 2 | 0 | 1 | 0 | 29 | 36
CSc1nc(NCCN(C)C)c2sc3nc(-c4ccco4)c4c(c3c2n1)CCC4 | 51* | -3 | 3 | -2 | 7 | 3 | 37
CCN(CC)c1ccc(/C=N/Nc2nc(C)cc(C)n2)cc1 | 51* | 0 | 1 | · | 0 | -4 | 30
CC(C)c1ccc(OCC(=O)NCc2n[nH]c(=O)c3ccccc23)cc1 | -21 | 2 | 1 | 0 | -2 | 31 | ·
CCCCCCCCn1c(N2CCN(c3cccc(Cl)c3)CC2)nc2c1c(=O)[nH]c(=O)n2C | 65* | 10 | -15 | -3 | 3 | -7 | 66*
CC(C)N(C(=O)[C@H]1C[C@H](CC(=O)NCc2cccc(C(F)(F)F)c2)C(=O)N2CCc3c([nH]c4ccc(Cl)cc34)[C@]12C)C(C)C | 57* | 3 | -31 | -2 | 10 | -18 | 82*
SMILES | TAG inh | Tn7 DDE FP | MT1-MMP act inh | DAGLB inhibitor | DDE Tn6 FP inh | Cardio protect | TAG conf
COc1ccc(N2CCN(C(=O)C3CCCN(c4ncnc5c4nc4n5CCCCC4)C3)CC2)cc1 (centres undefined) | · | 1 | 5 | -2 | -1 | 24 | ·
COC(=O)[C@]12C[C@H](CC(=O)N3CCSCC3)C(=O)N(Cc3ccc(Cl)cc3Cl)C1=C[C@H](C1CCCC1)O[C@@H]2C | · | -2 | · | · | 9 | · | ·
CCOc1ccc(CCNC(=O)CN2CCN(Cc3ccccc3F)C2=O)cc1OCC | 60* | 1 | 0 | 0 | 3 | 2 | 42*
COC(=O)c1cc2c(C)cc3ccc(C)cn3c-2c1C(=O)OC | 0 | -2 | -43 | 5 | -10 | 12 | ·
COC(=O)c1c(NC(NC(=O)C(C)(C)C)C(Cl)(Cl)Cl)sc2c1CCC2 (centres undefined) | 59* | -10 | -55 | -7 | 1 | 18 | 65*
COc1ccccc1CC(=O)Nc1ccc(-c2noc(COc3ccc(Cl)c(C)c3)n2)cc1 | · | -13 | 6 | -1 | -4 | -5 | ·
COCCOC(=O)c1[nH]c2c(c1C)C(=O)CC(c1ccccc1)C2 (centres undefined) | 80* | · | 7 | -1 | · | -8 | 47*
COc1ccc(CC(=O)NCc2n[nH]c(=S)n2-c2ccc(F)cc2)cc1 | 9 | 4 | -2 | 0 | -4 | 4 | ·
CCOC(=O)c1nc(Nc2cccc(C)c2)c2ccccc2n1 | 13 | -13 | -1 | -1 | 0 | 7 | ·
CCCCCc1cc(=O)oc2c(C(CCN(CC)CC)c3ccc(OC)cc3)c(OC)cc(OC)c12 (centres undefined) | 73* | 2 | -6 | 0 | -11 | -12 | 68*
COC(=O)c1cc2c(c3c4cc(F)ccc4n(S(=O)(=O)c4ccccc4)c13)C(=O)N(Cc1ccc(N(C)C)cc1)C2 | · | 5 | · | · | -6 | · | ·
Cc1cccc(CCNC(=O)Cn2nc(-c3ccccc3)ccc2=O)c1 | · | -11 | · | · | 5 | · | ·
CCCCCCCCN1C(=O)[C@@H](CC(=O)N2CCN(C(=O)OCC)CC2)C[C@@]2(C(=O)OC)C1=C[C@H](C(C)C)O[C@@H]2C1CC1 | · | 8 | · | · | 0 | · | ·
COc1cccc(/C=N/NC(=O)CNC(=O)COc2ccccc2)c1O | 51* | 9 | 3 | 2 | 0 | 29 | 1
CCC(C)(C)NC(=O)C(c1cccn1C)N(Cc1ccc(OC)cc1)C(=O)Cn1nnc2ccccc21 (centres undefined) | 67* | 4 | -10 | 0 | -5 | -12 | 50*
